# Published values from different studies.
# Lines come from different studies, so protocols differ.
# Target: Carbonic anhydrase 1 (CA1, Homo sapiens, UniProt P00915)
# Read-out: enzyme activity
# Action: inhibitor
Structure (SMILES),method,endpoint,result
O=C(Nc1ccc(Cl)cc1)Nc1ccc2c(c1)C=CCP(=O)(O)O2,stopped-flow,Ki,> 10 µM
Cc1cc(=O)oc2cc(OCCCC[Se]C#N)ccc12,stopped-flow,Ki,> 100 µM
Cc1ccc(C(=O)Nc2ccc3c(c2)C=CCP(=O)(O)O3)cc1,stopped-flow,Ki,> 10 µM
Cc1ccc([C@@H]2[C@@H](C(=O)c3cccs3)[C@H](c3ccco3)[C@H]3/C(=N\NC(N)=S)c4ccccc4[C@H]32)cc1 (racemic),absorbance,IC50,0.413 µM
CC(C)c1cc2c(c(O)c1O)[C@@]1(C(=O)O)CCCC(C)(C)[C@@H]1CC2,,IC50,0.0031 µM
NC(=S)N/N=C1/c2ccccc2[C@@H]2[C@H]1[C@@H](c1ccccc1)[C@H](C(=O)c1ccccc1)[C@H]2c1ccccc1 (racemic),absorbance,IC50,1.55 µM
COc1ccc(NC(=O)Nc2ccc3c(c2)C=CCP(=O)(O)O3)cc1,stopped-flow,Ki,> 10 µM
Cc1c(Cl)c(=O)oc2cc(OCCCC[Se]C#N)ccc12,stopped-flow,Ki,> 100 µM
CC(C)c1cc2c(c(O)c1O)[C@@]13CCCC(C)(C)[C@@H]1[C@H](OC3=O)[C@H]2O,,Ki,0.00012 µM
O=C(Nc1cccc(Cl)c1)Nc1ccc2c(c1)C=CCP(=O)(O)O2,stopped-flow,Ki,> 10 µM
COc1ccc(C(=O)[C@@H]2[C@@H](c3ccc(OC)cc3)[C@@H]3c4ccccc4/C(=N/NC(N)=S)[C@@H]3[C@H]2c2ccc(OC)cc2)cc1 (racemic),absorbance,IC50,1.07 µM
CC(C)c1cc2c(c(O)c1O)[C@@]13CCCC(C)(C)[C@@H]1[C@@H](O)[C@@H]2OC3=O,,IC50,0.00163 µM
NC(=S)N/N=C1/c2ccccc2[C@@H]2[C@H]1[C@@H](c1ccsc1)[C@H](C(=O)c1ccsc1)[C@H]2c1ccsc1 (racemic),absorbance,IC50,0.452 µM
CCOP1(=O)CC=Cc2cc(N)ccc2O1 (stereo not drawn),stopped-flow,Ki,> 10 µM
CC(C)c1cc2c(c(O)c1O)[C@@]13CCCC(C)(C)[C@@H]1C[C@@H]2OC3=O,,Ki,0.0023 µM
